ChEMBL document CHEMBL1156619, “TX-2152: a conformationally rigid and electron-rich diyne analogue of FTY720 with in vivo antiangiogenic activity” (Bioorg Med Chem, 2008)

Tests used:
[1] = Hydrophobicity, Log P of the compound; format: physicochemical; settings: octanol/water
In short: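 Observed logP (logPow) measured by HPLC on a C18 column. Mobile phase methanol/water 3:1 (v/v) at 1.0 mL/min, UV detection at 254 nm. Test and reference compounds dissolved in mobile phase for injection.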

Gallus gallus [2] = species on record: Gallus gallus; assay: Antiangiogenic activity in chick embryo chorioallantoic membrane assessed as number of eggs showing 3 mm avascular zone at 100 ug; format: functional, tissue-based
In short: (§1)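 Fertilized chicken eggs held at 37.6 °C, humidified, for 4 days; 3 mL albumin withdrawn and air sac displaced to drop the CAM, window capped, incubation at 39.0 °C. Next day a silicon ring placed on the 2–3 mm CAM and test solution applied dropwise at room temperature. Compounds in DMSO, vehicle control 0.05% DMSO in 1% methyl cellulose/0.9% NaCl. After 1 day incubator raised to 39.5 °C and eggs incubated 1 more day. Vessels then visualized by injecting fat emulsion (1 mL) into the CAM and scored for inhibition.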

Gallus gallus [3] = species on record: Gallus gallus; assay: Antiangiogenic activity in chick embryo chorioallantoic membrane assessed as number of eggs showing 3 mm avascular zone at 10 ug; format: functional, tissue-based; in short: as §1
Gallus gallus [4] = species on record: Gallus gallus; assay: Antiangiogenic activity in chick embryo chorioallantoic membrane assessed as number of eggs showing 3 mm avascular zone at 1 ug; format: functional, tissue-based; in short: as §1
Gallus gallus [5] = species on record: Gallus gallus; assay: Antiangiogenic activity in chick embryo chorioallantoic membrane assessed as number of eggs showing 3 mm avascular zone at 5 ug; format: functional, tissue-based; in short: as §1
Gallus gallus [6] = species on record: Gallus gallus; assay: Antiangiogenic activity in chick embryo chorioallantoic membrane assessed as number of eggs showing 3 mm avascular zone at 2.5 ug; format: functional, tissue-based; in short: as §1

Structure (SMILES): CC(=O)NC(CCc1ccc(C#CC#C[Si](C)(C)C)cc1)(COC(C)=O)COC(C)=O
- logP [1]: 4.97

Structure (SMILES): CCCCCCCCc1ccc(CCC(N)(CO)CO)cc1
- inhibition (Gallus gallus [2]): 100%
- inhibition (Gallus gallus [3]): 77%
- inhibition (Gallus gallus [4]): 40%

Structure (SMILES): CC(=O)NC(CCc1ccc(C#CC#CC#C[Si](C)(C)C)cc1)(COC(C)=O)COC(C)=O
- logP [1]: 5.9

Structure (SMILES): CC(=O)NC(CCc1ccc(C#C[Si](C)(C)C)cc1)(COC(C)=O)COC(C)=O
- logP [1]: 4.07

Structure (SMILES): CO[C@@H]1[C@H](OC(=O)NC(=O)CCl)CC[C@]2(CO2)[C@H]1[C@@]1(C)O[C@@H]1CC=C(C)C
- inhibition (Gallus gallus [3]): 82%
- inhibition (Gallus gallus [4]): 50%
- inhibition (Gallus gallus [5]): 78%

Structure (SMILES): C#CC#Cc1ccc(CCC(N)(CO)CO)cc1
- inhibition (Gallus gallus [3]): 90%
- inhibition (Gallus gallus [4]): 35%
- inhibition (Gallus gallus [5]): 79%
- inhibition (Gallus gallus [6]): 71%

Structure (SMILES): C#Cc1ccc(CCC(N)(CO)CO)cc1
- inhibition (Gallus gallus [3]): 42%
- inhibition (Gallus gallus [4]): 17%
- inhibition (Gallus gallus [5]): 17%

Structure (SMILES): C#CC#CC#Cc1ccc(CCC(N)(CO)CO)cc1
- inhibition (Gallus gallus [3]): 60%
- inhibition (Gallus gallus [4]): 40%
- inhibition (Gallus gallus [5]): 67%
- inhibition (Gallus gallus [6]): 67%
